Data taken from ChEMBL document CHEMBL1156905, “N-heterocyclic derived M1 positive allosteric modulators” (Bioorg Med Chem Lett, 2010).
One block for each compound: values may come before it. Calls of active or inactive are those of the source. No cut-off for these calls is given here.

Legend:
[1] = biological target: T1, Muscarinic acetylcholine receptor M1 (Homo sapiens) (UniProt P11229); assay: Allosteric modulator activity at human muscarinic M1 receptor expressed in CHO cells assessed as potentiation of acetylcholine-induced calcium mobilization by FLIPR assay; format: functional, cell-based
T1 sequence (whole entry): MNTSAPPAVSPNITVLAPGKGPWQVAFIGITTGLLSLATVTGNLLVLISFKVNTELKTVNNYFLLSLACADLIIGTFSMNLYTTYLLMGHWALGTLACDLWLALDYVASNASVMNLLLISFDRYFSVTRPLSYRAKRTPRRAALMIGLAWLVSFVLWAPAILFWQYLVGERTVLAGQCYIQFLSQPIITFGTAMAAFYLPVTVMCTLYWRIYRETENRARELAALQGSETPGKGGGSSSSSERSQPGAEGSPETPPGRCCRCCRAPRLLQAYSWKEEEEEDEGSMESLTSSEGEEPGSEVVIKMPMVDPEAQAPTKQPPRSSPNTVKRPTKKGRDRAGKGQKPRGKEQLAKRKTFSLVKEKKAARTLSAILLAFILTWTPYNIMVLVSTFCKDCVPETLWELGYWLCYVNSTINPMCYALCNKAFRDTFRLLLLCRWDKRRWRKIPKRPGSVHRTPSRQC

[2] = Ratio of drug level in brain to plasma in Sprague-Dawley rat at 10 mg/kg, po; format: ADME, organism-based; set-up: dose 10 mg/kg, route oral
Procedure, shortened: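 Sprague–Dawley rats dosed orally at 10 mg/kg in 0.5% methocel; brain to plasma level ratio; interanimal variability under 20%.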

[3] = Ratio of drug level in rat cerebrospinal fluid to unbound fraction in rat plasma; format: ADME, CSF/Plasma; details: in vivo
[4] = biological target: T1, Muscarinic acetylcholine receptor M1 (Homo sapiens); assay: Allosteric modulator activity at human muscarinic M1 receptor expressed in CHO cells assessed as potentiation of acetylcholine-induced calcium mobilization at 1 uM by FLIPR assay; format: functional, cell-based
Procedure, shortened: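 CHO cells expressing human M1; acetylcholine dose response run with fixed 1 µM potentiator (also 0.01–100 µM series), calcium mobilization by FLIPR; fold left-shift of acetylcholine curve recorded.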

[5] = biological target: T1, Muscarinic acetylcholine receptor M1 (Homo sapiens); assay: Agonist activity at human muscarinic M1 receptor expressed in CHO cells assessed as potentiation of acetylcholine-induced calcium mobilization at >= 10 uM by FLIPR assay; format: functional, cell-based
[6] = Plasma concentration in ip dosed mouse after 24 hrs
[7] = test system: Mus musculus; assay: Reversal of cognitive deficits in contextual fear conditioning in mouse at 10 mg/kg, ip after 24 hrs in presence of Scopolamine; format: functional, organism-based; set-up: dose 10 mg/kg
Procedure, shortened: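 Mouse contextual fear conditioning (episodic memory model); mice given scopolamine before exposure to novel environment; test agent 10 mg/kg ip; reversal compared with scopolamine-alone group; plasma levels sampled.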

[8] = species: Homo sapiens; assay: Protein binding in human plasma; details: read-out: PPB (converted)
[9] = Protein binding in rat plasma; format: ADME, cell-free; details: read-out: PPB (converted)
Procedure, shortened: (§1)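 Binding in rat and human serum/plasma measured by equilibrium dialysis.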

[10] = species: Homo sapiens; assay: Protein binding in human plasma; details: read-out: PPB (converted); remark: listed apart in the source
[11] = test system: Plasma; assay: Fraction unbound in human plasma; format: ADME, cell-free; procedure, shortened: as §1
[12] = Fraction unbound in rat plasma; format: ADME, cell-free; procedure, shortened: as §1
[13] = species: Homo sapiens; assay: Fraction unbound in human plasma

SMILES: O=C(O)c1cn(Cc2ccc(-n3cccn3)cn2)c2c(F)cccc2c1=O
Activity [1]: 1400 nM

SMILES: COc1ccc(Cn2cc(C(=O)O)c(=O)c3ccccc32)cc1
Activity [1]: 660 nM

SMILES: O=C(O)c1cn(Cc2ccc(-n3cccn3)cc2)c2c(F)ccc(F)c2c1=O
Activity [1]: 171 nM | Kp [2]: 0.03 | Ratio [3]: 0.1 | fold change (FC) [4]: 46 | Activity [5]: Active | concentration at 24 h [6]: 9 µM | Activity [7]: Active | fraction unbound [8]: 0.043

SMILES: O=C(O)c1cn(Cc2ccc(-n3ccc(C(F)(F)F)n3)cc2)c2cccc(F)c2c1=O
Activity [1]: 290 nM

SMILES: Cc1ccn(-c2ccc(Cn3cc(C(=O)O)c(=O)c4c(F)cccc43)cc2)n1
Activity [1]: 36 nM | fraction unbound [9]: 0.057 | fraction unbound [10]: 0.057

SMILES: O=C(O)c1cn(Cc2ccc(-n3cccn3)nn2)c2c(F)cccc2c1=O
Activity [1]: 24000 nM

SMILES: Cc1cn(-c2ccc(Cn3cc(C(=O)O)c(=O)c4c(F)cccc43)cc2)cn1
Activity [1]: 140 nM | fraction unbound [8]: 0.111

SMILES: O=C(O)c1cn(Cc2ccc(N3CCOC3=O)cc2)c2cccc(F)c2c1=O
Activity [1]: 500 nM | fraction unbound [9]: 0.116 | fraction unbound [10]: 0.224

SMILES: O=C(O)c1cn(Cc2ccc(-n3cccn3)nc2)c2c(F)cccc2c1=O
Activity [1]: 864 nM

SMILES: O=C(O)c1cn(Cc2ccc(-n3cccn3)cc2)c2c(F)cccc2c1=O
Activity [1]: 96 nM

SMILES: O=C(O)c1cn(Cc2ccc(N3CCCC3=O)cc2)c2cccc(F)c2c1=O
Activity [1]: 2500 nM

The remaining lines, values ahead:

Activity [1]: 160 nM | fraction unbound [8]: 0.031
SMILES: O=C(O)c1cn(Cc2ccc(-n3ccc4cnccc43)cc2)c2cccc(F)c2c1=O

Activity [1]: 39 nM
SMILES: O=C(O)c1cn(Cc2ccc(-n3cnc(-c4ccccc4)c3)cc2)c2cccc(F)c2c1=O

Activity [1]: 96 nM | Fu [11]: 9% | fraction unbound [12]: 0.039 | fraction unbound [8]: 0.084
SMILES: O=C(O)c1cn(Cc2ccc(-n3cnc4ccccc43)cc2)c2cccc(F)c2c1=O

Activity [1]: 110 nM | fraction unbound [8]: 0.162
SMILES: O=C(O)c1cn(Cc2ccc(-n3ccnc3)cc2)c2cccc(F)c2c1=O

Activity [1]: 250 nM
SMILES: O=C(O)c1cn(Cc2ccc(-n3ccc4ccccc43)cc2)c2cccc(F)c2c1=O

Activity [1]: 150 nM
SMILES: O=C(O)c1cn(Cc2ccc(-n3ccc4ncccc43)cc2)c2cccc(F)c2c1=O

Activity [1]: 228 nM
SMILES: O=C(O)c1cn(Cc2ccc(-n3nnc4ccccc43)cc2)c2cccc(F)c2c1=O

Activity [1]: 920 nM
SMILES: Cc1nccn1-c1ccc(Cn2cc(C(=O)O)c(=O)c3c(F)cccc32)cc1

Activity [1]: 2900 nM
SMILES: Cc1ccnn1-c1ccc(Cn2cc(C(=O)O)c(=O)c3c(F)cccc32)cc1

Activity [1]: 181 nM | fraction unbound [9]: 0.003 | fraction unbound [10]: 0.003
SMILES: O=C(O)c1cn(Cc2ccc(-n3cccc3)cc2)c2cccc(F)c2c1=O

Activity [1]: 94 nM | fraction unbound [9]: 0.116 | fraction unbound [12]: 0.1 | Kp [2]: 0.04 | Ratio [3]: 0.05 | fraction unbound [10]: 0.116 | fraction unbound [13]: 0.1
SMILES: O=C(O)c1cn(Cc2ccc(-n3cccn3)cc2)c2cccc(F)c2c1=O

Activity [1]: 620 nM
SMILES: Cc1nn(-c2ccc(Cn3cc(C(=O)O)c(=O)c4c(F)cccc43)cc2)c2ccccc12

Activity [1]: 90 nM
SMILES: O=C(O)c1cn(Cc2ccc(-n3ccc4cccnc43)cc2)c2cccc(F)c2c1=O
